From BindingDB's records for doi:10.1128/AAC.00443-09 (University of Medicine and Dentistry of New Jersey, 2009)
pIC50: −log10 of the molar value.

Key:
1,3-beta-glucan synthase [1] = molecular target: 1,3-beta-glucan synthase (Candida glabrata, UniProt F5BCZ9, P667T); assay: Inhibition of Candida glabrata isolate 51916 1,3-beta-D-glucan synthase wild type Fks1p/Fks2p P667T mutant
Outline: (§1)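 Cells grown in YPD broth at 35°C with vigorous shaking to early stationary phase. Membrane protein extracted and glucan synthase partially purified by product entrapment. Filtration polymerization assay measured [3H]glucose incorporation into product, started by adding enzyme. Echinocandin serial dilutions spanned 0.01–10,000 ng/ml, with 1% DMSO controls for anidulafungin. IC50 from variable-slope sigmoidal fit.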

1,3-beta-glucan synthase [2] = molecular target: 1,3-beta-glucan synthase (Candida glabrata, UniProt F5BCZ9, W1375L); assay: Inhibition of Candida glabrata isolate 5416 1,3-beta-D-glucan synthase wild type Fks1p/Fks2p W1375L mutant; outline: as §1
1,3-beta-glucan synthase [3] = molecular target: 1,3-beta-glucan synthase (Candida glabrata, UniProt F5BCZ9, D666G); assay: Inhibition of Candida glabrata isolate 41400 1,3-beta-D-glucan synthase wild type Fks1p/Fks2p D666G mutant; outline: as §1
1,3-beta-glucan synthase (Candida glabrata, UniProt F5BCZ9, D666G), sequence (F5BCZ9 entry or part of it D666G): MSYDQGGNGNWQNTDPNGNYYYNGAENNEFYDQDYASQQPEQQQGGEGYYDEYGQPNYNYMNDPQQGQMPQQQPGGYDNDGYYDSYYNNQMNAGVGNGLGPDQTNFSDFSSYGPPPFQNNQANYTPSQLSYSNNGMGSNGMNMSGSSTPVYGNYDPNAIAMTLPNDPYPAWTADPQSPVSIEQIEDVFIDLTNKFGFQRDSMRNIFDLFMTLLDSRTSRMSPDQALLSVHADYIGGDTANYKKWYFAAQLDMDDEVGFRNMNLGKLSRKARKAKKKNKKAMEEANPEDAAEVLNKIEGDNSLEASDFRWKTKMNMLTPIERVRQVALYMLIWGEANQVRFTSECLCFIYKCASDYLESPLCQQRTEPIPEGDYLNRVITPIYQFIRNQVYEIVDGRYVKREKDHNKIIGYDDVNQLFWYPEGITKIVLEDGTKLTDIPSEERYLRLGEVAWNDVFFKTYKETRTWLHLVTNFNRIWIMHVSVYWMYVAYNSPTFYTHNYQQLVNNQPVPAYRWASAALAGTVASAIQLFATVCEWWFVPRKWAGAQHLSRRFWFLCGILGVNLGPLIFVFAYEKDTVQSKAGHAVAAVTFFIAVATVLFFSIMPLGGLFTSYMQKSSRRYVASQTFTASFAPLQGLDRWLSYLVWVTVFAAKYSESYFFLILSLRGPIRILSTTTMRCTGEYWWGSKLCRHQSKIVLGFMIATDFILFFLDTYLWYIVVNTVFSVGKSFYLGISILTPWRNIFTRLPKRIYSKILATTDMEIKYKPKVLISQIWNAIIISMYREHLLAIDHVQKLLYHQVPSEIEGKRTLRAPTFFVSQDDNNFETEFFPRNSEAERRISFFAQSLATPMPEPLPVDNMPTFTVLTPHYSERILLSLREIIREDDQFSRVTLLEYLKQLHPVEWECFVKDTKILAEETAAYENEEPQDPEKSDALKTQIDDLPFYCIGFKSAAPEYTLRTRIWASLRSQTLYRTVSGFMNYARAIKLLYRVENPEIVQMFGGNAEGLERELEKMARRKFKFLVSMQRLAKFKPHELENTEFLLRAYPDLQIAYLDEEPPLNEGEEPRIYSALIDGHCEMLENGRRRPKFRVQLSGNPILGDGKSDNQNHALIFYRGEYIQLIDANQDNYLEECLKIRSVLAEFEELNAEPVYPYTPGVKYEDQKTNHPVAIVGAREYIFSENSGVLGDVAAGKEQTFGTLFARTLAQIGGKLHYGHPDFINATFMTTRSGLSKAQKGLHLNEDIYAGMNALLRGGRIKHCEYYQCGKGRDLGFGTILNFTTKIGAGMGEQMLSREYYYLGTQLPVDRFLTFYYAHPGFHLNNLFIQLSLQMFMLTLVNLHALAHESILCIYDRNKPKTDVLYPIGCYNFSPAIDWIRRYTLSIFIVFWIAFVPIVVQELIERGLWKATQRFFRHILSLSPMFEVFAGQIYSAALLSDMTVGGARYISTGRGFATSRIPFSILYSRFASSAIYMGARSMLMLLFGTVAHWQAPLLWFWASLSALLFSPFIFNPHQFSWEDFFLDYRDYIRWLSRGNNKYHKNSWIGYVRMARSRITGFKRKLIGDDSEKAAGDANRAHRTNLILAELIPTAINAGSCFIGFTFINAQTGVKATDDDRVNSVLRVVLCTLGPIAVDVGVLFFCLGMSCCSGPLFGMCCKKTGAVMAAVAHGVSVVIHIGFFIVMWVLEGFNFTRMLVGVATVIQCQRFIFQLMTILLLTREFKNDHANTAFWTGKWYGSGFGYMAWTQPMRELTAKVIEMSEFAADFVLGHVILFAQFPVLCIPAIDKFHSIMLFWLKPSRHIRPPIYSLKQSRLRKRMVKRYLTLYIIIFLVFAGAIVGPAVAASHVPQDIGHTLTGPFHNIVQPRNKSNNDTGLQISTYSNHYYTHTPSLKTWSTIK

1,3-beta-glucan synthase [4] = molecular target: 1,3-beta-glucan synthase (Candida glabrata, UniProt F5BCZ9, F659S); assay: Inhibition of Candida glabrata isolate 41026 1,3-beta-D-glucan synthase wild type Fks1p/Fks2p F659S mutant; outline: as §1
1,3-beta-glucan synthase [5] = molecular target: 1,3-beta-glucan synthase (Candida glabrata, UniProt F5BCZ9, S663P); assay: Inhibition of Candida glabrata isolate 3830 1,3-beta-D-glucan synthase wild type Fks1p/Fks2p S663P mutant; outline: as §1
1,3-beta-glucan synthase [6] = molecular target: 1,3-beta-glucan synthase (Candida glabrata, UniProt E2GKZ4, S629P); assay: Inhibition of Candida glabrata isolate 5847 1,3-beta-D-glucan synthase Fks1p S629P mutant/wild type Fks2p; outline: as §1
1,3-beta-glucan synthase [7] = molecular target: 1,3-beta-glucan synthase (Candida glabrata, UniProt F5BCZ9, F659V); assay: Inhibition of Candida glabrata isolate 234 1,3-beta-D-glucan synthase wild type Fks1p/Fks2p F659V mutant; outline: as §1
1,3-beta-glucan synthase [8] = molecular target: 1,3-beta-glucan synthase (Candida glabrata, UniProt F5BCZ9, D666E); assay: Inhibition of Candida glabrata isolate 42031 1,3-beta-D-glucan synthase wild type Fks1p/Fks2p D666E mutant; outline: as §1
1,3-beta-glucan synthase (Candida glabrata, UniProt F5BCZ9, D666E), sequence (F5BCZ9 entry or part of it D666E): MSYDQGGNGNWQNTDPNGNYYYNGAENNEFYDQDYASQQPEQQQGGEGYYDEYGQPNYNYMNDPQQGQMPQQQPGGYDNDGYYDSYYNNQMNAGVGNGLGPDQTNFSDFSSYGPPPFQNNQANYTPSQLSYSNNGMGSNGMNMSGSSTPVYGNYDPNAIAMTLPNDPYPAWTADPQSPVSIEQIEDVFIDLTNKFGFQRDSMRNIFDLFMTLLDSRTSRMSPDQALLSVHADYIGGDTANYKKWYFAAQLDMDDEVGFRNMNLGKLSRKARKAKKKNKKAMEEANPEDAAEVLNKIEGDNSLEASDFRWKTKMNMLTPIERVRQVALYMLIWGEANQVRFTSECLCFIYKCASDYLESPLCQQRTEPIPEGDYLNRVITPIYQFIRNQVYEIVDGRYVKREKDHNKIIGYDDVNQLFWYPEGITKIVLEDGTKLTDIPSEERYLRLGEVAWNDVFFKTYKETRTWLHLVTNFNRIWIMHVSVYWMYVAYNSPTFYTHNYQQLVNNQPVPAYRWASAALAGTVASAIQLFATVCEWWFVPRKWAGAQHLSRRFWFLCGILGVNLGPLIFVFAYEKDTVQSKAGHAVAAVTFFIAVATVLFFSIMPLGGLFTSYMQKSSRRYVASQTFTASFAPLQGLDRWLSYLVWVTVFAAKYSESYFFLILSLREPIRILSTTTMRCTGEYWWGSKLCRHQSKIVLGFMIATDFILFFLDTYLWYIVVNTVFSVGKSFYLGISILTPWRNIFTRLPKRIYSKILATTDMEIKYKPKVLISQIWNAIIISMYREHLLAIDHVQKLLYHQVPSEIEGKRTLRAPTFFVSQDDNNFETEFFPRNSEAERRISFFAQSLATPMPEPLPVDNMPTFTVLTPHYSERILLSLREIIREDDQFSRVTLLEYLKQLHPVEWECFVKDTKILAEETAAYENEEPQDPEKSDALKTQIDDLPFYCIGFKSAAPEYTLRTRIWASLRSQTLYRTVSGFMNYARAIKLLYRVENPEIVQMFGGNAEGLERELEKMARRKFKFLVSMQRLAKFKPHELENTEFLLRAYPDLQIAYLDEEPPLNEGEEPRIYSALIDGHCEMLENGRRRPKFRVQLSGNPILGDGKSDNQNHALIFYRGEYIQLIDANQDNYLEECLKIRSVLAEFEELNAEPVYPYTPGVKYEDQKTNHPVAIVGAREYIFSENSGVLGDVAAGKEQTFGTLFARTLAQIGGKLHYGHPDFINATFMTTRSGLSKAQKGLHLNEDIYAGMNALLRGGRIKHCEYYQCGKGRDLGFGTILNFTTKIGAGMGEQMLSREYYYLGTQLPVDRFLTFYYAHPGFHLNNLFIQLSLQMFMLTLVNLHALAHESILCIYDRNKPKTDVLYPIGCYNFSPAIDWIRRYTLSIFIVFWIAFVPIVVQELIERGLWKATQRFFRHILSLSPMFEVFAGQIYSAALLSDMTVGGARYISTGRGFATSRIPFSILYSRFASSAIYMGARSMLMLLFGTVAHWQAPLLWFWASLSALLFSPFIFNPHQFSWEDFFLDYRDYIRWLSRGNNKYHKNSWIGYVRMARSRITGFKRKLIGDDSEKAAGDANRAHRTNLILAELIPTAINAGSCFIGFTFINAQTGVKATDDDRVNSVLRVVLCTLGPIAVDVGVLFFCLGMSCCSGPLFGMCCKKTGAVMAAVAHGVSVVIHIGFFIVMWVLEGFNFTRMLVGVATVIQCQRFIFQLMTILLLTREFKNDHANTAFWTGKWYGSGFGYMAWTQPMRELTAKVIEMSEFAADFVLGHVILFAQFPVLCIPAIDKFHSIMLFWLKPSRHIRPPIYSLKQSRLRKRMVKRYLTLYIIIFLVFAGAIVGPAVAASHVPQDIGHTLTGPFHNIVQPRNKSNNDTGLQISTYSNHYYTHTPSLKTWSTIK

1,3-beta-glucan synthase [9] = molecular target: 1,3-beta-glucan synthase (Candida glabrata, UniProt E2GKZ4, D632E); assay: Inhibition of Candida glabrata isolate 3169 1,3-beta-D-glucan synthase Fks1p D632E mutant/wild type Fks2p; outline: as §1

CCC(C)CC(C)CCCCCCCCC(=O)N[C@H]1C[C@@H](O)[C@@H](NCCN)NC(=O)[C@@H]2[C@@H](O)CCN2C(=O)[C@H]([C@H](O)CCN)NC(=O)[C@H]([C@H](O)[C@@H](O)c2ccc(O)cc2)NC(=O)[C@@H]2C[C@@H](O)CN2C(=O)[C@H]([C@@H](C)O)NC1=O (some centres undefined) [CHEBI:474180]
pIC50 (1,3-beta-glucan synthase [1]): 6.78 | pIC50 (1,3-beta-glucan synthase [2]): 6.22 | pIC50 (1,3-beta-glucan synthase [3]): 6.29 | pIC50 (1,3-beta-glucan synthase [4]): 5.97 | pIC50 (1,3-beta-glucan synthase [5]): 5.29 | pIC50 (1,3-beta-glucan synthase [6]): 5.30 | pIC50 (1,3-beta-glucan synthase [7]): 6.94 | pIC50 (1,3-beta-glucan synthase [8]): 6.59 | pIC50 (1,3-beta-glucan synthase [9]): 6.07
